Data from ChEMBL document CHEMBL5576116, “Structural modification of the propyl linker of cjoc42 in combination with sulfonate ester and triazole replacements for enhanced gankyrin binding and anti-proliferative activity” (Bioorg Med Chem, 2024).
Calls of active or inactive are those of the source. The calls are words filed in the database; no cut-off is given here.

How the values were obtained:
HuH-6 [1] = test: Antiproliferative activity against human HuH-6 cells incubated for 72 hrs by MTT assay; format: functional, cell-based; conditions: HuH-6, 72 h
Summary of the method: (§1)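 Cells kept in DMEM with 10% FBS and 1% penicillin/streptomycin, seeded at 2.5 x 10^4 cells/well and left 24 h before drug. Exposed to increasing compound concentrations for 72 h at 37 °C, 5% CO2. MTT dye (5.4 mg/mL) added for 3 h at 37 °C, formazan dissolved in DMSO, A570 read. 6–8 replicates per treatment; IC50 from dose–response curves.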

HuH-6 [2] = test: Upregulation of Rb protein level in human HuH-6 cells at 0.82 to 3.3 uM incubated for 48 hrs by Western blotting analysis; format: functional, cell-based; conditions: dose 0.82-3.3 µM
Summary of the method: (§2)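 HuH6 cells in 10 cm dishes exposed to varying compound concentrations or vehicle (0.25% DMSO final) for 48 h. Harvested in cold PBS, lysed in RIPA plus protease/phosphatase inhibitors for 60 min on ice. 15 μg protein on reducing SDS-PAGE, transferred to PVDF, immunoblotted for p53, Rb and gankyrin with cyclophilin as reference; ECL detection. Run in duplicate.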

[3] = biological target: T1, 26S proteasome non-ATPase regulatory subunit 10 (Homo sapiens) (UniProt O75832); test: Binding affinity to gankyrin in human HuH-6 cells assessed as thermal stability incubated for 5 hrs by CETSA; format: cell-based
T1 sequence (whole entry): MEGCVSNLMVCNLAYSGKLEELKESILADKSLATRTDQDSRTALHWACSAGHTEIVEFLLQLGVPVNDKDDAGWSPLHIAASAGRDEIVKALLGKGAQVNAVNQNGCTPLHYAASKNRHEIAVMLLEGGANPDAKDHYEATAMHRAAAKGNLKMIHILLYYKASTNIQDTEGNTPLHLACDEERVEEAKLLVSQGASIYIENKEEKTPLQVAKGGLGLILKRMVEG
Summary of the method: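 HuH6 cells treated for 5 h with compound or vehicle, 0.25% DMSO final. Harvested cells split into six aliquots heated at 50, 53, 56, 59, 62 or 65 °C. Lysed in RIPA with protease/phosphatase inhibitors, 60 min on ice. 15 μg protein run on reducing SDS-PAGE, blotted to PVDF, probed for gankyrin with β-actin reference, ECL detection. Melt curve mean ± SD, n = 3.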

[4] = Cytotoxicity against HEK293 cells; format: toxicity, cell-based; conditions: human; summary of the method: as §1
HuH-6 [5] = test: Effect on gankyrin protein level in human HuH-6 cells at 0.82 to 3.3 uM incubated for 48 hrs by Western blotting analysis; format: functional, cell-based; conditions: dose 0.82-3.3 µM; summary of the method: as §2
HuH-6 [6] = test: Induction of cell cycle arrest in human HuH-6 cells assessed as accumulation of cells at […] phase at 3.3 uM incubated for 72 hrs PI/RNAase staining based flow cytometry analysis; format: functional
Summary of the method: (§3)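 HuH6 cells treated 72 h with compound or vehicle (0.25% DMSO final), harvested in cold PBS, normalized, fixed in 70% ethanol at −20 °C overnight. Pellet stained with PI/RNase for 30 min at 37 °C, then analyzed by flow and imaging cytometry. Mean ± SD, n = 3; one-way ANOVA, P < 0.05 significant.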

HuH-6 [7] = test: Induction of cell cycle arrest in human HuH-6 cells assessed as decrease in S phase cells at 3.3 uM incubated for 72 hrs PI/RNAase staining based flow cytometry analysis; format: functional; summary of the method: as §3
HuH-6 [8] = test: Upregulation of p53 protein level in human HuH-6 cells at 0.82 to 3.3 uM incubated for 48 hrs by Western blotting analysis; format: functional, cell-based; conditions: dose 0.82-3.3 µM; summary of the method: as §2
Huh-7 = test: Antiproliferative activity against human HuH-7 cells incubated for 72 hrs by MTT assay; format: functional, cell-based; conditions: Huh-7, 72 h; summary of the method: as §1
HepG2 = test: Antiproliferative activity against human HepG2 cells incubated for 72 hrs by MTT assay; format: functional, cell-based; conditions: HepG2, 72 h
Hep 3B2 = test: Antiproliferative activity against human Hep3B cells incubated for 72 hrs by MTT assay; format: functional, cell-based

SMILES	IC50 (HuH-6 [1])	other results
COC(=O)c1ccc(NC(=O)CC(=O)Nc2ccc(C(=O)OC)cc2)cc1	> 50 µM	–
COC(=O)c1ccc(NC(=O)CCCC(=O)Nc2ccc(C(=O)OC)cc2)cc1	14.1 µM	–
COC(=O)c1ccc(NC(=O)Nc2ccc(C)cc2)cc1	38.8 µM	–
COC(=O)c1ccc(C(=O)NCCNC(=O)c2ccc(C)cc2)cc1	31 µM	–
COC(=O)c1ccc(C(=O)NCCCCNC(=O)c2ccc(C)cc2)cc1	> 50 µM	–
COC(=O)c1ccc(-n2cc(CNC(=O)c3ccc(C)cc3)nn2)cc1	> 50 µM	–
Cc1ccc(NC(=O)NS(=O)(=O)c2ccc(C)cc2)cc1	> 50 µM	–
COC(=O)c1ccc(-n2cc(CCCCNC(=O)c3ccc(C)cc3)nn2)cc1	19.5 µM	–
COC(=O)c1ccc(NC(=O)NS(=O)(=O)c2ccc(C)cc2)cc1	> 50 µM	–
Cc1ccc(C(=O)NCCNC(=O)c2ccc(C)cc2)cc1	30.2 µM	–
Cc1ccc(NC(=O)CC(=O)Nc2ccc(C)cc2)cc1	> 50 µM	–
COc1ccc(CNC(=O)NS(=O)(=O)c2ccc(C)cc2)cc1	> 50 µM	–
COc1ccc(CNC(=O)Nc2ccc(C)cc2)cc1	> 50 µM	–
COC(=O)c1ccc(C(=O)NCCNC(=O)c2ccc(C(=O)OC)cc2)cc1	> 50 µM	–
O=C(NCCCNC(=O)c1ccc(C(F)(F)F)cc1)c1ccc(-c2ccccc2)cc1	> 50 µM	–
Cc1ccc(C(=O)NCCCNC(=O)c2ccc(-c3ccccc3)cc2)cc1	20.3 µM	–
Cc1ccc(C(=O)NCCCNC(=O)c2ccc(C)cc2)cc1	> 50 µM	–
COC(=O)c1ccc(NC(=O)CCC(=O)Nc2ccc(-c3ccccc3)cc2)cc1	> 50 µM	–
COC(=O)c1ccc(-n2cc(CCNC(=O)c3ccc(C)cc3)nn2)cc1	> 50 µM	–
Cc1ccc(NC(=O)Nc2ccc(C)cc2)cc1	> 50 µM	–
Cc1ccc(CNC(=O)Nc2ccc(C)cc2)cc1	> 50 µM	–

SMILES	IC50 (HuH-6 [1])	other results
COC(=O)c1ccc(C(=O)NCCCCNC(=O)c2ccc(-c3ccccc3)cc2)cc1	> 50 µM	–
COC(=O)c1ccc(NC(=O)CCC(=O)Nc2ccc(C(=O)OC)cc2)cc1	3.3 µM	Activity (HuH-6 [2]): Active; Activity [3]: Active; IC50 [4]: > 50 µM; Activity (HuH-6 [5]): inactive; Activity (HuH-6 [6]): Active; Activity (HuH-6 [7]): Active; Activity (HuH-6 [8]): Active; IC50 (Huh-7): > 50 µM; IC50 (HepG2): 24 µM; IC50 (Hep 3B2): > 50 µM
COC(=O)c1ccc(C(=O)NCCCCNC(=O)c2ccc(C(=O)OC)cc2)cc1	> 50 µM	–
COC(=O)c1ccc(-n2cc(CCOS(=O)(=O)c3ccc(C)cc3)nn2)cc1	> 50 µM	–
Cc1ccc(NC(=O)CCCCC(=O)Nc2ccc(C)cc2)cc1	> 50 µM	–
Cc1ccc(C(=O)NCCCCNC(=O)c2ccc(C)cc2)cc1	> 50 µM	–
COC(=O)c1ccc(CNC(=O)NS(=O)(=O)c2ccc(C)cc2)cc1	> 50 µM	–
COC(=O)c1ccc(C(=O)NCCCNC(=O)c2ccc(C)cc2)cc1	> 50 µM	–
COC(=O)c1ccc(-n2cc(CCCCOS(=O)(=O)c3ccc(C)cc3)nn2)cc1	> 50 µM	–
COc1ccc(C(=O)NCCCNC(=O)c2ccc(-c3ccccc3)cc2)cc1	2.4 µM	IC50 [4]: 3.3 µM
COC(=O)c1ccc(CNC(=O)Nc2ccc(C)cc2)cc1	> 50 µM	–
Cc1ccc(C(=O)NCCCCNC(=O)c2ccc(-c3ccccc3)cc2)cc1	> 50 µM	–
O=C(NCCCCNC(=O)c1ccc(C(F)(F)F)cc1)c1ccc(-c2ccccc2)cc1	> 50 µM	–
COC(=O)c1ccc(C(=O)NCCCNC(=O)c2ccc(C(=O)OC)cc2)cc1	19.8 µM	IC50 [4]: > 50 µM
COC(=O)c1ccc(-n2cc(CCCOS(=O)(=O)c3ccc(C)cc3)nn2)cc1	> 50 µM	–
Cc1ccc(NC(=O)CCCC(=O)Nc2ccc(C)cc2)cc1	> 50 µM	–
Cc1ccc(CNC(=O)NS(=O)(=O)c2ccc(C)cc2)cc1	> 50 µM	–
COC(=O)c1ccc(NC(=O)CCCCC(=O)Nc2ccc(C(=O)OC)cc2)cc1	> 50 µM	–
COC(=O)c1ccc(NC(=O)CCCCC(=O)Nc2ccc(C)cc2)cc1	> 50 µM	–
COC(=O)c1ccc(C(=O)NCCCNC(=O)c2ccc(-c3ccccc3)cc2)cc1	> 50 µM	–
Cc1ccc(NC(=O)CCC(=O)Nc2ccc(C)cc2)cc1	> 50 µM	–
